# Laboratory results published in article PMC5723699 (Pharmacology Research & Perspectives, 2017).
# Key:
# [1] = Part A single ascending dose blood pharmacokinetics; type: in vivo, human
# Part B repeat-dose = type: in vivo, human; conditions: for AUC: male, human, in vivo, po, AUC0‐tau, plasma, oral, geometric mean (% CV)
# RIPK1 = biological target: T1, RIPK1 (Homo sapiens, UniProt Q13546); test: RIPK1 target engagement; type: in vivo; conditions: Part A
# T1 sequence (Q13546 1-671): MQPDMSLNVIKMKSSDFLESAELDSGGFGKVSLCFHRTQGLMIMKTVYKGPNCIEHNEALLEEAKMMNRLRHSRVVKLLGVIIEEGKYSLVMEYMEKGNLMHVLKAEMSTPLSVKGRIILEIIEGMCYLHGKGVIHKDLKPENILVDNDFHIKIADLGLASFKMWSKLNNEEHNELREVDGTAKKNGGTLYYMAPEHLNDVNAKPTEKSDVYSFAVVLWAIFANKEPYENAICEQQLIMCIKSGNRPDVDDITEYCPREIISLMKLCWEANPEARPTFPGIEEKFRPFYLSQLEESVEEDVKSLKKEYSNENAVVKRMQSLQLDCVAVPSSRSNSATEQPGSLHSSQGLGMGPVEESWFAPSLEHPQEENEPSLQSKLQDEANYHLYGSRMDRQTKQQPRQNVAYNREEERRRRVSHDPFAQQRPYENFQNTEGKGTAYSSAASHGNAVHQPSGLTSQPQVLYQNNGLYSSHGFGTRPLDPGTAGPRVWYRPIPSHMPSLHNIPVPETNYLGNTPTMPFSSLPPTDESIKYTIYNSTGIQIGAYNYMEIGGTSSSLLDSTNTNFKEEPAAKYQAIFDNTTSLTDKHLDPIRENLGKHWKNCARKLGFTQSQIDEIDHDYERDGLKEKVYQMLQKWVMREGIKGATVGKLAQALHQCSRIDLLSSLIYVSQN
# MIP‐1α = test: Ex vivo whole blood challenge assay; type: cell-based, human
# [2] = Analysis of metabolism in blood, plasma, urine and bile; type: in vivo, human
# How it was run: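 Oral dosing in healthy volunteers. Urine collected at various time points. Bile sampled by Entero-Test in one Part B cohort on Days −1 and 7, about 2 h after the morning dose. Blood/water, plasma, urine and bile analysed for relative levels of parent drug and metabolites.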
# CYP3A4 = test: Plasma 4β-hydroxycholesterol-to-cholesterol ratio as marker of CYP3A4 induction; conditions: following 14 days of dosing
# Safety and tolerability = conditions: for Subjects with drug‐related AEs / Application‐site erythema / Catheter‐site erythema / Contact dermatitis / Headache / Nasopharyngitis / Rash / Subjects with any AE: Part B; for Application‐site erythema / Catheter‐site erythema / Contact dermatitis / Headache / Nasopharyngitis / Rash / Subjects with any AE: 14 days (n = 9)
structure (smiles),measurement,setting,value
CN1C(=O)[C@@H](NC(=O)c2nnc(Cc3ccccc3)[nH]2)COc2ccccc21 [GSK2982772],Time to C max,"[1]; blood, single dose 10 mg capsule, fasted",1.5 h
same,Median time to C max,"[1]; blood, single dose 0.1, 0.5 and 2.5 mg in solution, fasted",≤ 1 h
same,Time to C max,"[1]; blood, single dose 120 mg capsule, fasted",2.5 h
same,Dose linearity of kinetics,[1]; dose range 0.1‐120 mg,approximately linear kinetics
same,half-life,"[1]; male, human, whole blood, oral",~6 h
same,AUC,"Part B repeat-dose; 20 mg, 20 mg QD, Day 1",1160 ng·h/mL
same,AUC,"Part B repeat-dose; 20 mg, 20 mg QD, Day 14",1140 ng·h/mL
same,AUC,"Part B repeat-dose; 60 mg, 60 mg BID, Day 1",4330 ng·h/mL
same,AUC,"Part B repeat-dose; 60 mg, 60 mg BID, Day 14",3100 ng·h/mL
same,AUC,"Part B repeat-dose; 60 mg, 60 mg QD, Day 14",2590 ng·h/mL
same,AUC,"Part B repeat-dose; 120 mg, 120 mg BID, Day 1",7050 ng·h/mL
same,AUC,"Part B repeat-dose; 120 mg, 120 mg BID, Day 14",6990 ng·h/mL
same,Attainment of steady state (trough plasma predose concentration Days 2 to 14),Part B repeat-dose; repeat dosing,reached a plateau by Day 2
same,Percent TE,"RIPK1; 1.5 hours postdose, single doses of 10 mg and above",> 90%
same,Percent TE (>90% level),"RIPK1; 8 hours postdose, single doses of 40 mg and above",sustained
same,Percent TE,"RIPK1; 48 hours postdose, all dose groups",negligible
same,IC50,"MIP‐1α; Homo sapiens, read-out: Concentration needed to elicit a half‐maximal response in all assays, all assays (MIP‐1α, MIP‐1β, TE)",~1.4 ng/mL
same,Inhibition (mean of MIP‐1α and MIP‐1β),"MIP‐1α; Part B Day 14, 60 mg and 120 mg BID, out to 24 hours posttreatment",maximal inhibition
same,Inhibition (mean of MIP‐1α and MIP‐1β),"MIP‐1α; Part B Day 14, 1.5 hours and 8 hours postdose, all treatment groups",maximal inhibition
same,Unchanged drug in urine,[2]; in vivo,trace levels
same,Unchanged drug in blood and plasma extracts,"[2]; single and repeat oral dosing, together with N‐glucuronide metabolite",major circulating drug‐related components
same,CYP3A4 induction,CYP3A4,no evidence of CYP3A4 induction
same,Drug‐related AEs (total number),"Safety and tolerability; Part A, reported in 2 subjects, all of mild intensity",3
same,Subjects with drug‐related AEs,Safety and tolerability; 20 mg QD group,3 subjects
same,Application‐site erythema,Safety and tolerability; 20 mg QD,0 n (%)
same,Catheter‐site erythema,Safety and tolerability; 20 mg QD,0 n (%)
same,Contact dermatitis,Safety and tolerability; 20 mg QD,1 (11) n (%)
same,Headache,Safety and tolerability; 20 mg QD,4 (44) n (%)
same,Nasopharyngitis,Safety and tolerability; 20 mg QD,0 n (%)
same,Rash,Safety and tolerability; 20 mg QD,0 n (%)
same,Subjects with any AE,Safety and tolerability; 20 mg QD,7 (78) n (%)
same,Subjects with drug‐related AEs,Safety and tolerability; 60 mg BID group,4 subjects
same,Application‐site erythema,Safety and tolerability; 60 mg BID,0 n (%)
same,Catheter‐site erythema,Safety and tolerability; 60 mg BID,2 (22) n (%)
same,Contact dermatitis,Safety and tolerability; 60 mg BID,5 (56) n (%)
same,Headache,Safety and tolerability; 60 mg BID,3 (33) n (%)
same,Nasopharyngitis,Safety and tolerability; 60 mg BID,1 (11) n (%)
same,Rash,Safety and tolerability; 60 mg BID,1 (11) n (%)
same,Subjects with any AE,Safety and tolerability; 60 mg BID,9 (100) n (%)
same,Application‐site erythema,Safety and tolerability; 60 mg QD,0 n (%)
same,Catheter‐site erythema,Safety and tolerability; 60 mg QD,1 (11) n (%)
same,Contact dermatitis,Safety and tolerability; 60 mg QD,3 (33) n (%)
same,Headache,Safety and tolerability; 60 mg QD,0 n (%)
same,Nasopharyngitis,Safety and tolerability; 60 mg QD,0 n (%)
same,Rash,Safety and tolerability; 60 mg QD,3 (33) n (%)
same,Subjects with any AE,Safety and tolerability; 60 mg QD,6 (67) n (%)
same,Application‐site erythema,Safety and tolerability; 120 mg BID,2 (22) n (%)
same,Catheter‐site erythema,Safety and tolerability; 120 mg BID,0 n (%)
same,Contact dermatitis,Safety and tolerability; 120 mg BID,0 n (%)
same,Headache,Safety and tolerability; 120 mg BID,1 (11) n (%)
same,Nasopharyngitis,Safety and tolerability; 120 mg BID,3 (33) n (%)
same,Rash,Safety and tolerability; 120 mg BID,0 n (%)
same,Subjects with any AE,Safety and tolerability; 120 mg BID,6 (67) n (%)
same,AEs involving clinical laboratory or electrocardiogram abnormalities,Safety and tolerability; any part of the study,no AEs involving clinical laboratory abnormalities or electrocardiogram abnormalities were reported
same,"Serious AEs, suicidality or deaths",Safety and tolerability; any part of the study,"No serious AEs, suicidality or deaths were reported"
same,Overall safety and tolerability,"Safety and tolerability; single and repeat doses, healthy adult male volunteers",generally safe and well tolerated
same,"Vital signs, physical, neurological examinations, respiratory assessments",Safety and tolerability; whole study,no clinically significant abnormal findings
